Type in all cases: functional
Assay [1] relates to CCRF-CEM. The assay can be described thus: Growth inhibition of human CCRF-CEM cells assessed as cell growth at 10^-7 M after 48 hrs by sulforhodamine B assay. As to conditions: read-out: Activity.
Assay [2] concerns CCRF-CEM. In words: Growth inhibition of human CCRF-CEM cells assessed as cell growth at 10^-5 M after 48 hrs by sulforhodamine B assay. The following applies: read-out: Activity. (The SRB assay estimates cell density from bound dye.)
For assay [3], the system named is OVCAR-8. In words: Growth inhibition of human OVCAR8 cells assessed as cell growth at 10^-5 M after 48 hrs by sulforhodamine B assay. As to conditions: OVCAR-8, 48 h, read-out: Activity.
Assay [4] concerns NCI-H460. The assay can be described thus: Growth inhibition of human NCI-H460 cells after 48 hrs by sulforhodamine B assay. The following applies: NCI-H460, 48 h; for CC50: read-out: LC50 (the source's name). In a few lines: (§1)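 Adherent cells in RPMI 1640 with 5% FBS and 2 mM L-glutamine were plated at 5000–40,000 cells/well and grown 24 h. Five concentrations (0.01–100 µM, DMSO stock) were added for 48 h at 37 °C. Cells were fixed with cold TCA (10% final) and stained with SRB, read at 515 nm. GI50 came from log concentration–growth curves against time-zero and control plates.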

For assay [5], the system named is OVCAR-4. The assay can be described thus: Growth inhibition of human OVCAR4 cells assessed as cell growth at 10^-8 M after 48 hrs by sulforhodamine B assay. As to conditions: OVCAR-4, 48 h, read-out: Activity.
For assay [6], the system named is SK-MEL-2. In words: Growth inhibition of human SK-MEL-2 cells assessed as cell growth at 10^-6 M after 48 hrs by sulforhodamine B assay. The following applies: SK-MEL-2, 48 h, read-out: Activity.
Assay [7] has as its system SK-MEL-2. The assay can be described thus: Growth inhibition of human SK-MEL-2 cells assessed as cell growth at 10^-5 M after 48 hrs by sulforhodamine B assay. As to conditions: SK-MEL-2, 48 h, read-out: Activity.
Assay [8] relates to HCT-15. The assay can be described thus: Growth inhibition of human HCT15 cells assessed as cell growth at 10^-6 M after 48 hrs by sulforhodamine B assay. The following applies: HCT-15, 48 h, read-out: Activity.
The subject of assay [9] is CCRF-CEM. In words: Growth inhibition of human CCRF-CEM cells after 48 hrs by sulforhodamine B assay. As to conditions: read-out: LC50 (the source's name). In a few lines: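 Leukemia suspension cells in RPMI 1640 with 5% FBS and 2 mM L-glutamine were plated at 5000–40,000 cells/well and grown 24 h. Five concentrations (0.01–100 µM) were given for 48 h at 37 °C. Settled cells were fixed with 80% TCA (16% final) and SRB-stained, read at 515 nm. GI50 came from dose–response curves against time-zero and control plates.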

Assay [10] has as its system RXF 393. In words: Growth inhibition of human RXF393 cells assessed as cell growth at 10^-8 M after 48 hrs by sulforhodamine B assay. As to conditions: RXF 393, 48 h, read-out: Activity.
Assay [11] concerns CCRF-CEM. In words: Growth inhibition of human CCRF-CEM cells assessed as cell growth at 10^-8 M after 48 hrs by sulforhodamine B assay. As to conditions: read-out: Activity.
Assay [12] relates to CCRF-CEM. In words: Growth inhibition of human CCRF-CEM cells assessed as cell growth at 10^-4 M after 48 hrs by sulforhodamine B assay. As to conditions: read-out: Activity.
Assay [13] relates to LOX IMVI. In words: Growth inhibition of human LOXIMVI cells after 48 hrs by sulforhodamine B assay. The method, boiled down:
as §1

In assay [14] the test system is CCRF-CEM. The assay can be described thus: Growth inhibition of human CCRF-CEM cells assessed as cell growth at 10^-6 M after 48 hrs by sulforhodamine B assay. As to conditions: read-out: Activity.
The subject of assay [15] is K562. In words: Growth inhibition of human K562 cells assessed as cell growth at 10^-4 M after 48 hrs by sulforhodamine B assay. As to conditions: K562, 48 h, read-out: Activity.
Assay [16] relates to SR. The assay can be described thus: Growth inhibition of human SR cells assessed as cell growth at 10^-7 M after 48 hrs by sulforhodamine B assay. As to conditions: read-out: Activity.
Assay [17] relates to SK-MEL-2. The assay can be described thus: Growth inhibition of human SK-MEL-2 cells assessed as cell growth at 10^-7 M after 48 hrs by sulforhodamine B assay. As to conditions: SK-MEL-2, 48 h, read-out: Activity.
For assay [18], the system named is SK-MEL-28. The assay can be described thus: Growth inhibition of human SK-MEL-28 cells assessed as cell growth at 10^-7 M after 48 hrs by sulforhodamine B assay. As to conditions: SK-MEL-28, 48 h, read-out: Activity.
Assay [19] deals with SK-MEL-2. In words: Growth inhibition of human SK-MEL-2 cells assessed as cell growth at 10^-4 M after 48 hrs by sulforhodamine B assay. The following applies: SK-MEL-2, 48 h, read-out: Activity.
Assay [20] relates to SK-MEL-5. The assay can be described thus: Growth inhibition of human SK-MEL-5 cells after 48 hrs by sulforhodamine B assay. The following applies: SK-MEL-5, 48 h.
Assay [21] relates to MDA-MB-231. The assay can be described thus: Growth inhibition of human MDA-MB-231 cells after 48 hrs by sulforhodamine B assay. The following applies: MDA-MB-231, 48 h.
For assay [22], the system named is HT-29. In words: Growth inhibition of human HT-29 cells after 48 hrs by sulforhodamine B assay. The following applies: HT-29, 48 h. The method, boiled down:
as §1

The test system of assay [23] is SF-295. The assay can be described thus: Growth inhibition of human SF295 cells after 48 hrs by sulforhodamine B assay. As to conditions: SF-295, 48 h. In a few lines: as §1
Where [24] appears, read: read-out: LC50 (the source's name).

What is called TGI is the concentration giving total growth inhibition. The low end stands for more potent growth arrest, the high end for less potent growth arrest. Turning to `O=S(=O)(Nc1ccc(Cl)cc1)c1ccc2nc(-c3ccccc3)c(-c3ccccc3)nc2c1`, the growth at 0.1 µM was 91% in [1], 88% in assay [16], 99% in [17] and 96% in assay [18]. Further, the growth at 10 µM in assay [2] is -40%; in [3], 6%; in assay [7] it was -56%. Further, the CC50 in [4], in assay [9] and in assay [13] (setting [24]) was over 100 µM throughout. The growth at 0.01 µM in assay [5] is 85%; in assay [10], 97%; in [11], 88%. The growth at 1 µM in [6] came to 99%; in assay [8], 87%; in assay [14] it was 79%. Also, the growth at 100 µM was 64% in assay [12], 58% in assay [15] and 69% in [19]. Further, the TGI in assay [13] is over 100 µM.
One may read the GI50 as the concentration giving 50% growth inhibition. High values mean lower sensitivity of the cells, low ones greater sensitivity of the cells. In the case of `O=S(=O)(Nc1ccccn1)c1ccc2nc(-c3ccccc3)c(-c3ccccc3)nc2c1`, the GI50 in [20] was 1.46 µM; in [21], 1.82 µM; in [22], 1.78 µM; in [23] it was 1.87 µM. The CC50 in [22] (setting [24]) was over 100 µM; in assay [4], over 100 µM; in assay [23] (setting [24]), 100 µM. In assay [4], the TGI was over 100 µM. The growth at 0.01 µM in assay [5] came out at 100%; in assay [10] it was 105%. Besides, the growth at 100 µM in assay [15] is 48%. The growth at 0.1 µM in assay [16] came out at 89%.

(Values after ChEMBL document CHEMBL2407075, “Sulphonamido-quinoxalines: search for anticancer agent” (Eur J Med Chem, 2013).)
